One data set addresses recombinant HIV-1-RT (Human immunodeficiency virus type 1 group M subtype B, UniProt P03366). As to the kind of experiment: Reverse Transcriptase Colorimetric Assay. It counts as biochemical.
Data set [1] is described as follows: Cytotoxicity against PBMC. The conditions noted are these: human, peripheral blood mononuclear cells (PBMC). It counts as cell-based. An outline of the steps: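 PBMCs from healthy volunteers, grown in IL-2-supplemented medium, seeded at 20,000 cells/well and exposed to fatty acids at 5–500 µM final. Incubation 3 days at 37 °C in humidified 5% CO2. Viability read by MTT.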

For another data set, the system named is HIV-1 RT. The conditions noted are these: read-out: IC50 against HIV-1 RT; non-competitive inhibitor; cited from earlier work.

SMILES strings stand for the structures.

In general, IC50 refers to the concentration needed to halve the response being measured.

As to `CCCCCCCCCCCCCCCCCCCC#CCCCC(=O)O` [1a, 5-Pentacosynoic acid], the IC50 at recombinant HIV-1-RT is 24 ± 1 µM. For the same molecule, the IC50 at 3 days in data set [1] was more than 500 µM.

`CCCCCCCCCCCCCCCC#CCCCCCCCC(=O)O` [1b, 9-Pentacosynoic acid] showed an IC50 at 3 days in data set [1] of more than 500 µM.

In the case of `CCCCCCCCCCCCCCCCCCCCCCC#CC(=O)O` [2-Pentacosynoic acid], the half-inhibitory concentration (IC50) at recombinant HIV-1-RT was 566 ± 1 µM.

Consider `CCCCCCCCCCCCCCCCCCC/C=C\CCCC(=O)O` [2a, (5Z)-5-Pentacosenoic acid], for which the half-inhibitory concentration (IC50) at recombinant HIV-1-RT stood at 38 ± 1 µM. The same molecule displayed an IC50 at 3 days in data set [1] of more than 500 µM.

On to `CCCCCCCCCCCCCCC/C=C\CCCCCCCC(=O)O` [2b, (9Z)-9-Pentacosenoic acid], for which, on recombinant HIV-1-RT, the IC50 came out at 54 ± 1 µM. This molecule also gave an IC50 at 3 days in data set [1] of more than 500 µM.

Regarding `CCCCCCCCCCC#CCCCCC(=O)O` [6-Heptadecynoic acid], at recombinant HIV-1-RT, the IC50 was more than 1000 µM.

Take `CCCCCCCCCCCCCC#CCCCCC(=O)O` [6-Icosynoic acid]: the IC50 on recombinant HIV-1-RT was more than 1000 µM.

`CCCCCCCC/C=C\CCCCCCCCCCCCCC(=O)O` [Nervonic acid, cis-15-tetracosenoic acid]: the IC50 is 12 ± 1 µM on recombinant HIV-1-RT and 4.8 µM with HIV-1 RT. The molecule also yielded a concentration for half-maximal inhibition (IC50) at 3 days in data set [1] of more than 500 µM.

Consider `CCCCCCCCCCCCCCCC(=O)O` [Palmitic acid], for which the half-inhibitory concentration (IC50) at recombinant HIV-1-RT was more than 1000 µM.

For the molecule `CCCCCCCCCCCCCCCCCCCCCCCCC(=O)O` [Pentacosanoic acid], the “inhibition of the HIV-1 RT enzyme (in words)” value on recombinant HIV-1-RT (recombinant HIV-1 RT, colorimetric assay) was “does not inhibit HIV-1 RT at all”.

The record behind these values is paper PMC4841444 (Lipids, 2015).
